A short description of experiment [1]: Inhibition of beta-lactamase VIM-1 lysate (unknown origin) using nitrocefin as substrate preincubated for 10 mins followed by substrate addition. The method, boiled down: (§1)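 Test compound was preincubated 10 min with enzyme, then substrate was added and optical density was followed over time to determine Ki (μM). CTX-M-14 (class A), Oxa-48 (class D) and NDM-1 (class B) were purified enzymes; VIM-1 (class B) was a lysate. NDM-1 used imipenem as substrate; the other three used nitrocefin.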

Experiment [2] in a line: Inhibition of purified beta-lactamase CTX-M-14 (unknown origin) using nitrocefin as substrate preincubated for 10 mins followed by substrate addition. Put shortly: as §1
Experiment [3] is described as follows: Inhibition of purified beta-lactamase NDM-1 (unknown origin) using imipenem as substrate preincubated for 10 mins followed by substrate addition. Put shortly: as §1
Experiment [4] can be described thus: Inhibition of purified beta-lactamase Oxa-48 (unknown origin) using nitrocefin as substrate preincubated for 10 mins followed by substrate addition. Put shortly: as §1
The test system of experiment [5] is Mycobacterium tuberculosis. The experiment in a line: Antituberculosis activity against Mycobacterium tuberculosis H37Rv in 7H12 medium incubated for 4 days by Microplate Alamar Blue assay. It is filed as functional. Conditions: 96 h. Put shortly:
(§2)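 MICs in μM were determined against M. tuberculosis H37Rv by Microplate Alamar Blue assay. Line 2 used 7H12 medium, which is 7H9 medium plus casitone, palmitic acid, albumin and catalase.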
On the technique in general: Alamar Blue is a resazurin reagent that responds to reducing activity.

In experiment [6] the test system is Mycobacterium tuberculosis. The experiment in a line: Antituberculosis activity against Mycobacterium tuberculosis H37Rv in glycerol-alanine salts medium incubated for 4 days by Microplate Alamar Blue assay. The experiment is classed as functional. Conditions: 96 h. The method, boiled down: as §2
In another experiment the test system is Mycolicibacterium vaccae. The experiment in a line: Antibacterial activity against Mycobacterium vaccae IMET 10670 incubated for 18 to 24 hrs measured after 24 to 48 hrs by agar diffusion assay. The experiment is classed as functional, organism-based. The method, boiled down:
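Kirby–Bauer agar diffusion assay; the read-out is the diameter of the inhibition zone in mm.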
In general terms: A growth-free zone around the sample is the usual read-out of agar diffusion tests.

Molecules are shown by their SMILES. In brackets after ≈: the same amount, converted by molar mass. Activity calls are given as the source filed them. No cut-off for these calls is given here.

On to `CC(=O)O[C@@H]1NC(=O)[C@H]1NC(=O)COc1ccccc1`, for which the Ki (as a rule, a measure of affinity in units of concentration, obtained from inhibition or displacement) was above 160 µM in experiment [1], above 160 µM in experiment [2], 5.87 µM in experiment [3] and above 160 µM in experiment [4].
For `C[C@@H](O[Si](C)(C)C(C)(C)C)[C@H]1C(=O)N[C@@H]1N(OCc1ccccc1)C(=O)c1ccccc1`, the Ki in experiment [1] is above 160 µM; in experiment [2], 0.25 µM; in experiment [3], above 160 µM; in experiment [4] it was above 160 µM. For the same compound, the MIC in experiment [5] and in experiment [6] was above 100 µM each time.
As to `CSN1C(=O)[C@H]([C@@H](C)O[Si](C)(C)C(C)(C)C)[C@H]1N(OCc1ccccc1)C(=O)c1ccccc1`, the Ki in experiment [1] is above 160 µM; in experiment [2], 0.4 µM; in experiment [3], above 160 µM; in experiment [4], above 160 µM. Moreover, the result in the experiment with Mycolicibacterium vaccae was inactive. For the same compound, the MIC (as a rule, the least concentration at which growth counts as inhibited) in experiment [5] was found to be 10.3 µM (≈ 5.14 µg/mL); in experiment [6], 0.753 µM.
Take `C[C@@H](O)[C@H]1C(=O)N[C@@H]1N(OCc1ccccc1)C(=O)c1ccccc1`: the Ki in experiment [1], in experiment [2], in experiment [3] and in experiment [4] was above 160 µM throughout. Further, the MIC in experiment [5] and in experiment [6] was above 100 µM throughout.
As for `CSN1C(=O)[C@@H](NC(=O)Cc2ccccc2)[C@@H]1OC(C)=O`, the MIC in experiment [5] stood at 47.6 µM (≈ 14.7 µg/mL); in experiment [6], 10.7 µM.
Consider `C[C@@H](O[Si](C)(C)C(C)(C)C)[C@H]1C(=O)N[C@@H]1N(O)C(=O)c1ccccc1`, for which the Ki in experiment [1] was above 160 µM; in experiment [2] it was 0.32 µM; in experiment [3], above 160 µM; in experiment [4], above 160 µM. Further, the MIC in experiment [5] and in experiment [6] was above 50 µM each time.
`O=C(Cc1ccccc1)N[C@@H]1C(=O)N[C@H]1N(OCc1ccccc1)C(=O)c1ccccc1`: the Ki in experiment [1] was above 160 µM; in experiment [2], above 160 µM; in experiment [3], 5.54 µM; in experiment [4] it was above 160 µM. The MIC in experiment [5] was above 100 µM; in experiment [6] it was 6.05 µM.
As to `O=C(COc1ccccc1)N[C@@H]1C(=O)N[C@H]1N(OCc1ccccc1)C(=O)c1ccccc1`, the inhibition constant (Ki) in experiment [1] was above 160 µM; in experiment [2] it was 0.05 µM; in experiment [3] it was above 160 µM; in experiment [4], above 160 µM. Further, the minimum inhibitory concentration (MIC) is 5.93 µM (≈ 2.64 µg/mL) in experiment [5] and below 0.195 µM in experiment [6].
For the compound `C=CCON(C(=O)c1ccc([N+](=O)[O-])cc1)C1CC(=O)N1SC` (racemic), the Ki was 22.7 µM in experiment [1], 0.64 µM in experiment [2], 0.03 µM in experiment [3] and above 160 µM in experiment [4].
With `CSN1C(=O)CC1N(OCc1ccccc1)C(=O)c1ccc([N+](=O)[O-])cc1` (racemic), the Ki in experiment [1] was above 160 µM; in experiment [2], above 160 µM; in experiment [3], 0.97 µM; in experiment [4], above 160 µM. Further, the MIC in experiment [5] was above 100 µM; in experiment [6] it was 24.2 µM.
As for `CCOc1ccc(C(=O)N(OCc2ccccc2)C2CC(=O)N2)cc1` (racemic), the Ki in experiment [1], in experiment [2], in experiment [3] and in experiment [4] was above 160 µM in each case. The MIC in experiment [5] was above 100 µM; in experiment [6], 49.3 µM.
For `CSN1C(=O)[C@@H](NC(=O)Cc2ccccc2)[C@@H]1N(OCc1ccccc1)C(=O)c1ccccc1` (racemic), the Ki in experiment [1] is 2.86 µM; in experiment [2], above 160 µM; in experiment [3] it was 0.07 µM; in experiment [4], 1.95 µM. Also, the MIC stood at 47.3 µM (≈ 22.5 µg/mL) in experiment [5] and 11.6 µM in experiment [6].
In the case of `CSN1C(=O)CC1N(OCc1ccccc1)C(=O)c1cc([N+](=O)[O-])cc(C(F)(F)F)c1` (racemic), the MIC in experiment [5] amounted to 23.4 µM (≈ 10.6 µg/mL); in experiment [6] it was 5.92 µM.
As to `C=CCON(C(=O)c1ccc([N+](=O)[O-])cc1)C1CC(=O)N1` (racemic), the Ki in experiment [1], in experiment [2], in experiment [3] and in experiment [4] was above 160 µM throughout.
Consider `CSN1C(=O)[C@@H](NC(=O)COc2ccccc2)[C@@H]1N(OCc1ccccc1)C(=O)c1ccccc1` (racemic), for which the Ki in experiment [1] was above 160 µM; in experiment [2], above 160 µM; in experiment [3], 0.06 µM; in experiment [4] it was above 160 µM. In the experiment on Mycolicibacterium vaccae, the outcome was inactive. The MIC in experiment [5] is 6 µM (≈ 2.95 µg/mL); in experiment [6], above 50 µM.
Turning to `CSN1C(=O)[C@@H](NC(=O)COc2ccccc2)[C@@H]1N(OCc1ccccc1)C(=O)c1cc([N+](=O)[O-])cc(C(F)(F)F)c1` (racemic), the inhibition constant (Ki) in experiment [1] was above 160 µM; in experiment [2], above 160 µM; in experiment [3] it was 0.15 µM; in experiment [4] it was above 160 µM. For the same compound, the MIC in experiment [5] is above 100 µM; in experiment [6] it was 64.1 µM.
Consider `CC(C)(C)[Si](C)(C)ON(C(=O)c1ccccc1)[C@@H]1NC(=O)[C@H]1NC(=O)COc1ccccc1` (racemic), for which the Ki was 31.2 µM in experiment [1], above 160 µM in experiment [2], 0.96 µM in experiment [3] and above 160 µM in experiment [4].
As to `CC(C)(C)[Si](C)(C)N1C(=O)CC1N(OCc1ccccc1)C(=O)c1ccccc1` (racemic), the Ki was above 160 µM in experiment [1], above 160 µM in experiment [2], above 160 µM in experiment [3] and 1.72 µM in experiment [4]. The result in the experiment on Mycolicibacterium vaccae was inactive. Also, the figures for the MIC in experiment [5] and in experiment [6] were 49.2 µM (≈ 20.2 µg/mL) and 0.28 µM, respectively.
On to `CCOc1ccc(C(=O)N(OCc2ccccc2)C2CC(=O)N2SC)cc1` (racemic), for which the Ki is above 160 µM in experiment [1], above 160 µM in experiment [2], 0.07 µM in experiment [3] and above 160 µM in experiment [4]. Besides, the MIC is above 100 µM in experiment [5] and 34.8 µM in experiment [6].
For the compound `CSN1C(=O)CC1N(OCc1ccccc1)C(=O)c1ccccc1` (racemic), the MIC was above 50 µM in experiment [5] and 17.9 µM in experiment [6].
Take `C=CCON(C(=O)c1cc([N+](=O)[O-])cc(C(F)(F)F)c1)C1CC(=O)N1SC` (racemic): the Ki was 59.3 µM in experiment [1], above 160 µM in experiment [2], 0.04 µM in experiment [3] and above 160 µM in experiment [4].
Regarding `C=CCON(C(=O)c1cc([N+](=O)[O-])cc(C(F)(F)F)c1)C1CC(=O)N1` (racemic), the Ki in experiment [1] is above 160 µM; in experiment [2] it was above 160 µM; in experiment [3] it was above 160 µM; in experiment [4] it was 1.93 µM.
In the case of `O=C1CC(N(OCc2ccccc2)C(=O)c2cc([N+](=O)[O-])cc(C(F)(F)F)c2)N1` (racemic), the MIC in experiment [5] came to 44.7 µM (≈ 18.3 µg/mL); in experiment [6] it was 30.3 µM.
On to `C[C@H]1COC2(CCN(c3nc(=O)c4cc(C(F)(F)F)cc([N+](=O)[O-])c4s3)CC2)O1` [BTZ-043], for which the MIC in experiment [5] and in experiment [6] was below 0.004 µM in each case.
Take `CO[C@H]1/C=C/O[C@@]2(C)Oc3c(C)c(O)c4c(O)c(c(/C=N/N5CCN(C)CC5)c(O)c4c3C2=O)NC(=O)/C(C)=C\C=C\[C@H](C)[C@H](O)[C@@H](C)[C@@H](O)[C@@H](C)[C@H](OC(C)=O)[C@@H]1C` [RIFAMPIN]: the MIC came to 0.05 µM (≈ 0.0411 µg/mL) in experiment [5] and 0.04 µM in experiment [6].

Source of the values: ChEMBL document CHEMBL3785040, “Syntheses and Biological Evaluations of Highly Functionalized Hydroxamate Containing and N-Methylthio Monobactams as Anti-Tuberculosis and β-Lactamase Inhibitory Agents” (Medchemcomm, 2016).
